Measured values gathered from unrelated publications.
Each line is one published result; the experiments were not run side by side.
Target: Dual specificity mitogen-activated protein kinase kinase 1 (MAP2K1, Homo sapiens, UniProt Q02750)

c1cncc(-c2cccc(Nc3nccc(NC4CCCCC4)n3)c2)c1 — remaining binding (binding, competition with immobilised ligand; 10 µM): 79%
FC(F)(F)Oc1cccc(-c2cnc3ccc(-c4ccncc4)nn23)c1 — remaining binding (cell-free assay, competition with immobilised ligand; 5 µM): 70%
CN(c1nccc(-c2cnn3ncccc23)n1)C1CC1 — remaining binding (binding; 1 µM): 100%
C[C@H](c1cccc(C#N)c1)n1cc(Cl)cc(C(N)=O)c1=N — remaining binding (cell-free assay, competition with immobilised ligand; 1 µM): 75%
COC(=O)Nc1nc2cc(C(=O)c3ccccc3)ccc2[nH]1 — remaining binding (cell-free assay, competition with immobilised ligand; 0.1 µM): 100%
N#Cc1ccccc1CSc1nnc2c(n1)[nH]c1ccccc12 — remaining binding (binding, competition with immobilised ligand; 10 µM): 95%
CNC(=O)c1cc(Oc2ccc(NC(=O)Nc3ccc(Cl)c(C(F)(F)F)c3)cc2)ccn1 — remaining binding (cell-free assay, competition with immobilised ligand; 0.1 µM): 100%
COc1ccc2c(c1)O[C@@H](c1ccc(OC)c(OC)c1)C[C@H]2NC(=O)C1(c2ccc3c(c2)OC(F)(F)O3)CC1 — remaining binding (cell-free assay, competition with immobilised ligand; 1 µM): 86%
O=C(NCCCN1CCOCC1)c1ccc(Nc2nccc(-c3cc4ccccc4s3)n2)cc1 — remaining binding (binding, competition with immobilised ligand; 1 µM): 75%
CCN1CCN(Cc2ccc(C(=O)Nc3ccc(C)c(Oc4ccc5c(c4)CC(=O)N5)c3)cc2C(F)(F)F)CC1 — remaining binding (binding, competition with immobilised ligand; 1 µM): 100%
CS(=O)(=O)CCNCc1ccc(-c2ccc3ncnc(Nc4ccc(OCc5cccc(F)c5)c(Cl)c4)c3c2)o1 — remaining binding (cell-free assay, competition with immobilised ligand; 10 µM): 87%
CC1=C(C#N)C(c2ccc3c(c2)c(NC(=O)c2ccccc2C)nn3C)C(C#N)=C(C)N1 — remaining binding (cell-free assay, competition with immobilised ligand; 1 µM): 87%
CN1CC[C@H](c2c(O)cc(O)c3c(=O)cc(-c4ccccc4Cl)oc23)[C@H](O)C1 — remaining binding (cell-free assay, competition with immobilised ligand; 10 µM): 92%
O=C(Nc1c[nH]nc1C(=O)NC1CCNCC1)c1cc(F)cc(F)c1 — remaining binding (binding, competition with immobilised ligand; 1 µM): 80%
CCN(CC)CCNC(=O)c1c(C)[nH]c(/C=C2\C(=O)Nc3ccc(F)cc32)c1C — remaining binding (cell-free assay, competition with immobilised ligand; 0.1 µM): 51%
N#CC1(c2ccccn2)CCN(Cc2cc(C(=O)N3CCCC3)c(=O)n3ccccc23)CC1 — remaining binding (cell-free assay, competition with immobilised ligand; 1 µM): 100%
C[C@@H]1CN(c2ccc3ncc(-c4ccc5[nH]nc(C6CC6)c5c4)n3n2)C[C@H](C)O1 — remaining binding (binding, competition with immobilised ligand; 50 nM): 80%
COc1ncc2cc3ccccc3nc2c1C#N — remaining binding (cell-free assay, competition with immobilised ligand; 5 µM): 90%
O=C1CCc2cc(Nc3cc(OC4CCOCC4)c([N+](=O)[O-])cc3Cl)ccc2N1 — remaining binding (cell-free assay, competition with immobilised ligand; 1 µM): 72%
O=C(c1ccc(Nc2nccc(-c3cc4ccccc4s3)n2)cc1)N1CCC(N2CCCC2)CC1 — remaining binding (binding, competition with immobilised ligand; 1 µM): 54%
CN(C)c1nccc(-c2cnc3ncccn23)n1 — remaining binding (binding, competition with immobilised ligand; 1 µM): 81%
COc1cc2ncnc(Nc3ccc(F)c(Cl)c3)c2cc1OCCCN1CCOCC1 — remaining binding (cell-free assay, competition with immobilised ligand; 10 µM): 83%
CC(=O)Nc1c(C(C)=O)c(=O)n(C)c2nc(-c3ccc(Cl)cc3Cl)c(-c3ccc(Cl)cc3)cc12 — remaining binding (cell-free assay, competition with immobilised ligand; 1 µM): 100%
F[C@@H]1CCN(c2nccc(-c3cnn4ncccc34)n2)C1 — remaining binding (binding; 1 µM): 89%
O=C(N1CCS(=O)(=O)CC1)N1C[C@H](c2ccc(OC(F)(F)F)cc2)C[C@H](c2nc(C3CC3)no2)C1 — remaining binding (cell-free assay, competition with immobilised ligand; 1 µM): 91%
Cc1c(-c2ccccc2)oc2c(C(=O)OCCN3CCCCC3)cccc2c1=O — remaining binding (cell-free assay, competition with immobilised ligand; 10 µM): 95%
CN(C)c1ncnc(-c2ccc3nc(Nc4cc(CN5CCN(C(=O)CC(F)(F)F)CC5)ccn4)[nH]c3c2)c1Cl — remaining binding (cell-free assay, competition with immobilised ligand; 1 µM): 78%
C[C@H]1CCN(c2nccc(-c3cnn4ncccc34)n2)C1 — remaining binding (binding, competition with immobilised ligand; 1 µM): 66%
CNC(=O)[C@@H]1CC[C@@H](n2c(-c3ccc4cnccc4c3)nc3ccc(C(=O)NCc4cccc(C(N)=O)c4)cc32)C1 — remaining binding (binding, competition with immobilised ligand; 1 µM): 100%
Cc1ccc(NC(=O)c2ccc(CN3CCN(C)CC3)cc2)cc1Nc1nccc(-c2cccnc2)n1 — remaining binding (cell-free assay, competition with immobilised ligand; 10 µM): 94%
CN(C)c1ncc(F)c(-c2cnn3ncccc23)n1 — remaining binding (binding, competition with immobilised ligand; 1 µM): 78%
Cc1cnc(Nc2ccc(C(=O)N3CCC(N4CCCC4)CC3)cc2)nc1-c1cc2ccccc2s1 — remaining binding (binding, competition with immobilised ligand; 1 µM): 25%
